Measurements reported in ChEMBL document CHEMBL1126881, “3-Nitro-3,4-dihydro-2(1H)-quinolones. Excitatory amino acid antagonists acting at glycine-site NMDA and (RS)-alpha-amino-3-hydroxy-5-methyl-4-isoxazolepropionic acid receptors” (J Med Chem, 1993).

Tests used:
[1] = biological target: Glutamate receptor ionotropic, NMDA 1 (Rattus norvegicus, UniProt P35439); experiment: Binding affinity towards NMDA receptor to displace [3H]L-689,560 from rat cortical membranes
[2] = species: Rattus norvegicus; experiment: In vitro evaluation to antagonize NMDA responses in rat cortical slice preparation; assay type: functional
Outline: (§1)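 Rat cortical slice preparation. Apparent Kb was calculated from the rightward shift of the agonist (NMDA or AMPA) concentration-response curve produced by the antagonist. Values are means of three determinations.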

[3] = pKa value was determined; assay type: physicochemical
[4] = test system: Mus musculus; experiment: In vivo evaluation to protect DBA/2 mice against audiogenic seizure at 75 mg/kg ip 30 min prior to noise stimulation; 2 out of 8 mouse effected; assay type: functional; details: route intraperitoneal
[5] = pKa value was determined; Value ranges from 5-6; assay type: physicochemical
[6] = species: Rattus norvegicus; experiment: In vitro evaluation to antagonize AMPA responses in rat cortical slice preparation; assay type: functional; outline: as §1
[7] = test system: Mus musculus; experiment: In vivo evaluation to protect DBA/2 mice against audiogenic seizure at 100 mg/kg ip 30 min prior to noise stimulation; 0 out of 8 mouse effected; assay type: functional; details: route intraperitoneal
[8] = test system: Mus musculus; experiment: In vivo evaluation to protect DBA/2 mice against audiogenic seizure ip 30 min prior to noise stimulation; assay type: functional
Outline: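 DBA/2 mice dosed intraperitoneally 30 min before noise stimulation and scored for protection against audiogenic seizure. Results are reported as ED50 (mg/kg) or as number protected/number tested at a single dose (50, 75 or 100 mg/kg, groups of 8).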

[9] = test system: Mus musculus; experiment: In vivo evaluation to protect DBA/2 mice against audiogenic seizure at 50 mg/kg ip 30 min prior to noise stimulation; 0 out of 8 mouse effected; assay type: functional; details: route intraperitoneal

Structure (SMILES)	IC50 [1] [µM]	Kb [2]	pKa [3]	further results
O=C(CC1c2ccc(Cl)cc2NC(=O)C1[N+](=O)[O-])Nc1ccccc1 (stereo not given)	7.43	> 10 µM	–	–
COC(=O)CC1c2ccc(Cl)cc2NC(=O)C1S(C)(=O)=O (stereo not given)	> 100	–	> 11	–
COC(=O)CC1c2ccc(Cl)cc2NC(=O)C1C(=O)OC (stereo not given)	> 100	–	> 11	–
COC(=O)CC1c2ccc(Cl)cc2NC(=O)C1S(=O)(=O)c1ccccc1 (stereo not given)	> 100	–	10.8	–
CNC(=O)CC1c2ccc(Cl)cc2NC(=O)C1[N+](=O)[O-] (stereo not given)	12.4	>30	–	–
CCOC(=O)CC1c2ccc(Cl)cc2NC(=O)C1[N+](=O)[O-] (stereo not given)	2.23	8.1 µM	–	–
COC(=O)CC1c2ccc(Cl)cc2NC(=O)C1[N+](=O)[O-] (stereo not given)	1.32	7 µM	–	Protected [4]: 2; pKa [5]: ~5; Kb [6]: 139 µM
O=C(CC1c2ccc(Cl)cc2NC(=O)C1[N+](=O)[O-])NCc1ccccc1 (stereo not given)	2.53	–	–	Protected [7]: 0
COC(=O)CC1c2ccc(Cl)cc2NC(=O)C1C#N (stereo not given)	12	–	10.2	–
O=C1Nc2cc(Cl)ccc2CC1[N+](=O)[O-] (stereo not given)	0.414	6.7 µM	–	ED50 [8]: 13.2 mg/kg; Kb [6]: 9.2 µM
COC(=O)CC1CC(=O)Nc2cc(Cl)ccc21 (stereo not given)	> 100	–	–	–
Cc1noc(CC2c3ccc(Cl)cc3NC(=O)C2[N+](=O)[O-])n1 (stereo not given)	5.59	25.9 µM	–	Protected [7]: 0
CN(C(=O)CC1c2ccc(Cl)cc2NC(=O)C1[N+](=O)[O-])c1ccccc1 (stereo not given)	1.84	> 10 µM	–	Protected [9]: 0
COC(=O)CC1c2ccc(Cl)cc2NC(=O)C1C(=O)c1ccccc1 (stereo not given)	> 100	–	~9	–
COC(=O)CC1c2ccc(Cl)cc2NC(=O)C1S(=O)(=O)c1ccc([N+](=O)[O-])cc1 (stereo not given)	> 100	–	9.9	–
COC(=O)Cc1c(C(=O)OC)c(O)nc2cc(Cl)ccc12	> 100	–	–	–
COC(=O)CC1c2ccccc2NC(=O)C1[N+](=O)[O-] (stereo not given)	28.6	–	–	–
CN(C)C(=O)CC1c2ccc(Cl)cc2NC(=O)C1[N+](=O)[O-] (stereo not given)	–	22.2 µM	–	Protected [7]: 0
